Source: ChEMBL document CHEMBL1122773 (1984)
Values after ≈ are worked out from the molar mass of the structure shown.

Legend:
Format in all cases: functional
[1] = tested on: Mus musculus; experiment: (§1) In vivo antibacterial activity against Escherichia coli(UC 311) infected mice after oral administration
Summary of the method: (§2)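 Fresh drug solutions were given subcutaneously (0.2 mL) or by oral intubation (0.5 mL), per line. Dosing was immediately after infection, then daily for 4 consecutive days, with 3 further days of observation. CD50 was calculated by Spearman-Karber.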

[2] = tested on: Mus musculus; experiment: In vivo antibacterial activity against Escherichia coli (UC no 311) infected mice after sc administration; summary of the method: as §2
[3] = tested on: Mus musculus; experiment: In vivo antibacterial activity against Klebsiella pneumoniae (UC 58) infected mice after sc administration; summary of the method: as §2
[4] = tested on: Mus musculus; experiment: In vivo antibacterial activity against Pasteurella multocida (UC no 264) infected mice after sc administration; summary of the method: as §2
[5] = tested on: Mus musculus; experiment: In vivo antibacterial activity against Plasmodium berghei infected mice (Mus musculus) after subcutaneous administration
[6] = tested on: Mus musculus; experiment: In vivo antibacterial activity against Proteus vulgaris (UC no 347) infected mice after sc administration; summary of the method: as §2
[7] = tested on: Mus musculus; experiment: In vivo antibacterial activity against Staphylococcus aureus(UC 76) infected mice after oral administration; summary of the method: as §2
[8] = tested on: Mus musculus; experiment: In vivo antibacterial activity against Streptococcus pyogenes(UC 152) infected mice after oral administration; summary of the method: as §2
[9] = tested on: Mus musculus; experiment: In vivo antibacterial activity against Streptococcus pyogenes(UC 152) infected mice after sc administration; summary of the method: as §2
[10] = tested on: Mus musculus; experiment: (§3) In vivo antibacterial activity against Proteus vulgaris(UC 347) infected mice after oral administration; summary of the method: as §2
[11] = tested on: Mus musculus; experiment: In vivo antibacterial activity against Streptococcus pneumoniae III(UC 3213) infected mice after oral administration; summary of the method: as §2
[12] = tested on: Mus musculus; experiment: (§4) In vivo antibacterial activity against Klebsiella pneumoniae(UC 58) infected mice after oral administration; summary of the method: as §2
[13] = tested on: Actinomyces naeslundii; experiment: In vitro antibacterial activity against the anaerobic Actinomyces naeslundii (Strain UC no.5920)
[14] = tested on: Bacteroides fragilis; experiment: In vitro antibacterial activity against the anaerobic Bacteroides fragilis (Strain UC no.6864)
Summary of the method: (§5)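 Agar dilution with serial twofold drug dilutions in Schaedler broth mixed into molten Wilkens-Chalgren agar. Strains grown 48 h on Schaedler agar, suspended to 0.5 McFarland, and 0.001 mL spotted by replicator. All steps done anaerobically. Incubation 48 h at 37 °C. MIC is the least drug inhibiting growth; a faint film or fewer than three colonies scored negative.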

[15] = tested on: Bacteroides fragilis; experiment: In vitro antibacterial activity against the anaerobic Bacteroides fragilis (Strain UC no.6428)
[16] = tested on: Clostridioides difficile; experiment: In vitro antibacterial activity against the anaerobic Clostridium difficile (Strain UC no.6857); summary of the method: as §5
[17] = tested on: Clostridioides difficile; experiment: In vitro antibacterial activity against the anaerobic Clostridium difficile (Strain UC no.6858); summary of the method: as §5
[18] = tested on: Clostridioides difficile; experiment: In vitro antibacterial activity against the anaerobic Clostridium difficile (Strain UC no.6860); summary of the method: as §5
[19] = tested on: Clostridioides difficile; experiment: In vitro antibacterial activity against the anaerobic Clostridium difficile (Strain UC no.6861); summary of the method: as §5
[20] = tested on: Clostridium perfringens; experiment: In vitro antibacterial activity against the anaerobic Clostridium perfringens (Strain UC no.6509)
[21] = tested on: Paraclostridium bifermentans; experiment: In vitro antibacterial activity against the anaerobic Clostridium bifermentans (Strain UC no.6507); summary of the method: as §5
[22] = tested on: Clostridium botulinum; experiment: In vitro antibacterial activity against the anaerobic Clostridium botulinum A(Strain UC no.6506)
[23] = tested on: Paeniclostridium sordellii; experiment: In vitro antibacterial activity against the anaerobic Clostridium sordellii (Strain UC no.6505); settings: Paraclostridium sordellii; summary of the method: as §5
[24] = tested on: Escherichia coli; experiment: as §1; summary of the method: as §2
[25] = tested on: Escherichia coli; experiment: In vivo antibacterial activity against Escherichia coli(UC no 311) infected mice after sc administration; summary of the method: as §2
[26] = tested on: Eubacterium limosum; experiment: In vitro antibacterial activity against the anaerobic Eubacterium limosum(Strain UC no.6515); summary of the method: as §5
[27] = tested on: Fusobacterium varium; experiment: In vitro antibacterial activity against the anaerobic Fusobacterium varium(Strain UC no.6052); summary of the method: as §5
[28] = tested on: Fusobacterium nucleatum; experiment: In vitro antibacterial activity against the anaerobic Fusobacterium nucleatum (Strain UC no.6324); summary of the method: as §5
[29] = tested on: Fusobacterium nucleatum; experiment: In vitro antibacterial activity against the anaerobic Fusobacterium nucleatum (Strain UC no.6516); summary of the method: as §5
[30] = tested on: Klebsiella pneumoniae; experiment: In vivo antibacterial activity against Klebsiella pneumoniae(UC no 58) infected mice after sc administration; summary of the method: as §2
[31] = tested on: Pasteurella multocida; experiment: In vitro antibacterial activity against the aerobic Pasteurella multocida (Strain UC no.264)
Summary of the method: (§6)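 Broth microdilution in brain/heart infusion broth with twofold drug dilutions. Inoculum was a standardized suspension giving 10⁵ viable cells/mL final. Plates were incubated 20 h at 37 °C. MIC (mcg/mL) = lowest concentration with no visible growth.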

[32] = tested on: Pasteurella multocida; experiment: In vivo antibacterial activity against Pasteurella multocida(UC no 264) infected mice after sc administration; summary of the method: as §2
[33] = tested on: Plasmodium berghei; experiment: In vivo activity against Plasmodium berghei in mice (Mus musculus) on oral administration
[34] = tested on: Proteus vulgaris; experiment: as §3; summary of the method: as §2
[35] = tested on: Peptostreptococcus anaerobius; experiment: In vitro antibacterial activity against the anaerobic Peptostreptococcus anaerobius(Strain UC no.6321); summary of the method: as §5
[36] = tested on: Peptoniphilus asaccharolyticus; experiment: In vitro antibacterial activity against the anaerobic Peptococcus asaccharolyticus (Strain UC no.6214); summary of the method: as §5
[37] = tested on: Finegoldia magna; experiment: In vitro antibacterial activity against the anaerobic Peptococcus magnus(Strain UC no.6258); summary of the method: as §5
[38] = tested on: Cutibacterium acnes; experiment: In vitro antibacterial activity against the anaerobic Propionibacterium acnes(Strain UC no.6564); summary of the method: as §5
[39] = tested on: Staphylococcus aureus; experiment: In vitro antibacterial activity against the aerobic Staphylococcus aureus (Strain UC no.6687); summary of the method: as §6
[40] = tested on: Staphylococcus aureus; experiment: In vivo antibacterial activity against Staphylococcus aureus (UC no 76) infected mice after sc administration (value in parenthesis is 95% confidence interval); summary of the method: as §2
[41] = tested on: Staphylococcus aureus; experiment: In vivo antibacterial activity against Staphylococcus aureus(UC 76) infected mice after oral administration (value in parenthesis is 95% confidence interval); summary of the method: as §2
[42] = tested on: Streptococcus pyogenes; experiment: In vivo antibacterial activity against Streptococcus pyogenes (UC no 152) infected mice after sc administration (value in parenthesis is 95% confidence interval); summary of the method: as §2
[43] = tested on: Streptococcus pneumoniae; experiment: In vivo antibacterial activity against Streptococcus pneumoniae I (UC no 41) infected mice after sc administration (value in parenthesis is 95% confidence interval); summary of the method: as §2
[44] = tested on: Streptococcus pneumoniae; experiment: In vivo antibacterial activity against Streptococcus pneumoniae I(UC 41) infected mice after oral administration (value in parenthesis is 95% confidence interval); summary of the method: as §2
[45] = tested on: Staphylococcus epidermidis; experiment: In vitro antibacterial activity against the aerobic Staphylococcus epidermidis (Strain UC no.719); summary of the method: as §6
[46] = tested on: Staphylococcus aureus; experiment: In vitro antibacterial activity against the aerobic Staphylococcus aureus (Strain UC no.6685); summary of the method: as §6
[47] = tested on: Staphylococcus epidermidis; experiment: In vitro antibacterial activity against the aerobic Staphylococcus epidermidis (Strain UC no.3389); summary of the method: as §6
[48] = tested on: Parabacteroides distasonis; experiment: In vitro antibacterial activity against the anaerobic Bacteroides distasonis (Strain UC no.6518)
[49] = tested on: Bacteroides fragilis; experiment: In vitro antibacterial activity against the anaerobic Bacteroides fragilis (Strain UC no.6513); summary of the method: as §5
[50] = tested on: Streptococcus pneumoniae; experiment: In vivo antibacterial activity against Streptococcus pneumoniae III (UC no 3213) infected mice after sc administration (value in parenthesis is 95% confidence interval); summary of the method: as §2
[51] = tested on: Bacteroides fragilis; experiment: In vivo antibacterial activity against Bacteroides fragilis(UC no 6428) infected mice after sc administration
[52] = tested on: Klebsiella pneumoniae; experiment: as §4; summary of the method: as §2

Structure (SMILES): CCC[C@@H]1C[C@@H](C(=O)N[C@@H]([C@H]2O[C@H](SC)[C@H](O)[C@@H](O)[C@H]2O)[C@H](C)Cl)N(C)C1 [CLINDAMYCIN]
- CD50 [1]: >400 mg/kg
- CD50 [2]: >160 mg/kg
- CD50 [3]: >320 mg/kg
- CD50 [4]: >160 mg/kg
- CD50 [5]: 53 mg/kg
- CD50 [6]: >160 mg/kg
- CD50 [7]: 12.3 mg/kg
- CD50 [8]: 12.3 mg/kg
- CD50 [9]: 2.3 mg/kg
- CD50 [10]: >400 mg/kg
- CD50 [11]: 37.9 mg/kg
- CD50 [12]: >400 mg/kg

Structure (SMILES): CC[C@@H]1CCN[C@H](C(=O)N[C@@H]([C@H]2O[C@H](SC)[C@H](O)[C@@H](O)[C@H]2O)[C@H](C)Cl)C1 [PIRLIMYCIN]
- MIC [13]: 0.25 µg/mL (≈ 0.608 µM)
- MIC [14]: 2 µg/mL (≈ 4.87 µM)
- MIC [15]: 0.25 µg/mL (≈ 0.608 µM)
- MIC [16]: 125 µg/mL (≈ 304 µM)
- MIC [17]: 3.9 µg/mL (≈ 9.49 µM)
- MIC [18]: 500 µg/mL (≈ 1220 µM)
- MIC [19]: 2 µg/mL (≈ 4.87 µM)
- MIC [20]: 0.12 µg/mL (≈ 0.292 µM)
- MIC [21]: 0.06 µg/mL (≈ 0.146 µM)
- MIC [22]: < 0.03 µg/mL
- MIC [23]: 0.5 µg/mL (≈ 1.22 µM)
- CD50 [24]: >400 mg/kg
- CD50 [25]: >160 mg/kg
- MIC [26]: 2 µg/mL (≈ 4.87 µM)
- MIC [27]: 3.9 µg/mL (≈ 9.49 µM)
- MIC [28]: 0.06 µg/mL (≈ 0.146 µM)
- MIC [29]: 0.12 µg/mL (≈ 0.292 µM)
- CD50 [30]: >320 mg/kg
- MIC [31]: 62.5 µg/mL (≈ 152 µM)
- CD50 [32]: >160 mg/kg
- CD50 [33]: >50 mg/kg
- CD50 [34]: >400 mg/kg
- MIC [35]: 0.12 µg/mL (≈ 0.292 µM)
- MIC [36]: 0.25 µg/mL (≈ 0.608 µM)
- MIC [37]: 0.06 µg/mL (≈ 0.146 µM)
- MIC [38]: 0.12 µg/mL (≈ 0.292 µM)
- MIC [39]: 0.2 µg/mL (≈ 0.487 µM)
- CD50 [40]: 0.4 mg/kg
- CD50 [41]: 2.9 mg/kg
- CD50 [42]: 0.25 mg/kg
- CD50 [43]: 1.7 mg/kg
- CD50 [44]: 20.3 mg/kg
- MIC [45]: 0.2 µg/mL (≈ 0.487 µM)
- MIC [46]: > 25 µg/mL
- MIC [47]: 0.2 µg/mL (≈ 0.487 µM)
- MIC [48]: < 0.03 µg/mL
- MIC [49]: 0.12 µg/mL (≈ 0.292 µM)
- CD50 [50]: 2.7 mg/kg
- CD50 [51]: <6.25 mg/kg
- CD50 [52]: >400 mg/kg
